We go through 8 molecules from paper PMC2574800 (Bioorganic & medicinal chemistry, 2008).

SMILES strings stand for the structures.

In test [1] the test system is murine leukemia L1210 cells. Briefly: Cell growth inhibitory activity, L1210. Type of test: cell-based. Conditions: Mus musculus, L1210, 48 h, read-out: IC50 (proliferation) L1210. The method, boiled down:
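Murine leukaemia L1210 cells grown with varying concentrations of test compound at 37 °C for two days; cell number counted on a Coulter counter. IC50 is the concentration inhibiting cell proliferation by 50%, taken from dose–response curves. Mean ± SE of at least three independent experiments.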

Test [2] relates to Bovine brain tubulin (colchicine site). Briefly: Inhibition of [3H]colchicine binding to tubulin. The following applies: tubulin 1 μM, colchicine 5 μM, tested compound 1 μM.
For test [3], the system named is murine mammary carcinoma FM3A cells. Briefly: Cell growth inhibitory activity, FM3A. It counts as cell-based. The following applies: Mus musculus, 48 h, read-out: IC50 (proliferation) FM3A.
Test [4] has as its system L1210, FM3A, Molt/4 and CEM cells. Briefly: Cell growth inhibitory activity, range over the four cell lines. Type of test: cell-based. Conditions: for IC50: read-out: IC50-values range against the four cell lines. The procedure, abridged:
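Cells incubated with test compound at 37 °C for two days (L1210, FM3A) or three days (Molt 4, CEM). Cell number counted with a Coulter counter. IC50 taken as the concentration giving 50% inhibition of proliferation, from dose–response curves. Mean ± SE of at least three independent experiments.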

In a further test the test system is K562 cells. Briefly: Flow cytometric analysis of cell cycle distribution. It counts as cell-based, human. The following applies: 24 h, compound at its 24 h IC50, propidium iodide. Background: A flow cytometer gives signals particle by particle.

For the molecule `COc1ccc(/C=C\c2cc(OC)c(OC)c(OC)c2)cc1O` [CA-4 (1), combretastatin A-4], the IC50 in test [1] worked out at 2.8 ± 1.1 nM. In test [2], the “Colchicine binding % ± SD (inhibition of [3H]colchicine binding)” value was found to be 86 ± 3%.
For the molecule `COc1ccc2c(N)c(C(=O)c3cc(OC)c(OC)c(OC)c3)[nH]c2c1` [Compound 3a], the IC50 in test [1] was 970 ± 24 nM; in test [3], 1600 ± 30 nM.
Turning to `COc1ccc2c(N)c(C(=O)c3cc(OC)c(OC)c(OC)c3)n(C)c2c1` [Compound 4a], the IC50 was 69 ± 37 nM in test [1] and 97 ± 3 nM in test [3].
Take `COc1cc(C(=O)c2oc3cccc(OC)c3c2N)cc(OC)c1OC` [Compound 5b, (3-Amino-4-methoxybenzofuran-2-yl)(3,4,5-trimethoxyphenyl)methanone]: the “Fold less active than 5d in the four cell lines” value in test [4] (antiproliferative activity relative to 5d) is listed as “over 10 fold”.
On to `COc1ccc2c(N)c(C(=O)c3cc(OC)c(OC)c(OC)c3)oc2c1` [Compound 5d, (3-Amino-6-methoxybenzofuran-2-yl)(3,4,5-trimethoxyphenyl)methanone], for which the “Effect on cell cycle distribution” value in the test on K562 cells was “accumulate in late S phase”. Further, the IC50 in test [4] was in the range of 87 to 430 nM.
As to `COc1ccc2c(N(C)C)c(C(=O)c3cc(OC)c(OC)c(OC)c3)oc2c1` [Compound 5i, (3-(Dimethylamino)-6-methoxybenzofuran-2-yl) (3,4,5-trimethoxyphenyl)methanone], in the test on K562 cells, the “Effect on cell cycle distribution” value is on record as “accumulation of cells in G2-M”. In test [4], the IC50 lay within 48 to 75 nM.
As for `COc1ccc2c(NC(=O)CCl)c(C(=O)c3cc(OC)c(OC)c(OC)c3)oc2c1` [Compound 5l, (3-chloroacetylamino-6-methoxybenzofuran-2-yl)(3,4,5-trimethoxyphenyl)methanone], in the test with K562 cells, the “Effect on cell cycle distribution” value is reported as “accumulate in late S phase”.
The same measure, in the same setting: with `COc1ccc2c(NC(=O)CI)c(C(=O)c3cc(OC)c(OC)c(OC)c3)oc2c1` [Compound 5n, (3-iodoacetylamino-6-methoxybenzofuran-2-yl)(3,4,5-trimethoxyphenyl)methanone] the entry was “greatest percentage increase in the percentage of cells in apoptotic cells (subG0-G1 peak)”.
